The record followed here is ChEMBL document CHEMBL4145671, “Development of Kinase-Selective, Harmine-Based DYRK1A Inhibitors that Induce Pancreatic Human β-Cell Proliferation” (J Med Chem, 2018).

Data set [1] in a line: Toxicity in human pancreatic islets at 30 uM. The format is cell-based. As to conditions: pancreatic islet.
Data set [2] relates to Pancreatic islet. Briefly: Induction of beta-cell proliferation in human pancreatic islets incubated for 96 hrs by Ki67 and insulin immunolabelling method. In kind it is functional, cell-based. Summed up:
(§1)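 Human islets from the NIH/NIDDK IIDP dispersed onto coverslips with Accutase, then treated with compound or vehicle (0.1% DMSO) in RPMI1640 complete medium for 96 h. Cells fixed, stained for insulin and Ki67, imaged; Ki67/insulin double-positive and total insulin-positive cells counted. Islets from 3 to 5 adult donors, at least 1000 beta cells counted per donor; n = 4–5, SEM.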

Data set [3] relates to Pancreatic islet. The data set is described as follows: Induction of beta-cell proliferation in human pancreatic islets at 10 uM incubated for 96 hrs by Ki67 and insulin immunolabelling method. In kind it is functional, cell-based. Summed up:
as §1

Data set [4] addresses Dual specificity tyrosine-phosphorylation-regulated kinase 1A (Rattus norvegicus) (UniProt Q63470). Briefly: Inhibition of DYRK1A in rat R7T1 cells expressing expressing NFAT2-GFP assessed as induction of NFAT2-GFP nuclear translocation at 10 uM incubated for 24 hrs by. In kind it is cell-based. Summed up:
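Immortalized R7T1 rat beta cells infected with adenovirus expressing NFAT2-GFP for 48 h, then exposed to compound at 10 μM for a further 24 h. Cells imaged and NFAT2-GFP nuclear translocation scored as nuclear frequency, at least 1000 cells counted; n = 3, SEM.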

For data set [5], the system named is Pancreatic islet. The data set is described as follows: Induction of beta-cell proliferation in human pancreatic islets at 30 uM incubated for 96 hrs by Ki67 and insulin immunolabelling method. The format is functional, cell-based. A digest of the protocol:
as §1

For data set [6], the target named is Cyclin-dependent kinase 8 (Homo sapiens) (UniProt P49336). The data set is described as follows: Inhibition of human CDK8 expressed in bacterial expression system assessed as remaining enzyme activity at 10 uM by kinome scan assay.
Data set [7] addresses TGF-beta receptor type-2 (Homo sapiens) (UniProt P37173). Briefly: Inhibition of human TGFBR2 expressed in bacterial expression system assessed as remaining enzyme activity at 10 uM by kinome scan assay.
Data set [8] has as its target Cyclin-dependent kinase-like 5 (Homo sapiens) (UniProt O76039). The data set is described as follows: Inhibition of human CDKL5 expressed in mammalian expression system assessed as remaining enzyme activity at 10 uM by kinome scan assay.
Data set [9] deals with Dual specificity tyrosine-phosphorylation-regulated kinase 1B (Homo sapiens) (UniProt Q9Y463). Briefly: Inhibition of human DYRK1B expressed in bacterial expression system assessed as remaining enzyme activity at 10 uM by kinome scan assay.
For data set [10], the target named is Ribosomal protein S6 kinase alpha-4 (Homo sapiens) (UniProt O75676). Briefly: Inhibition of human RPS6KA4 (Kin.Dom.2-C-terminal) expressed in mammalian expression system assessed as remaining enzyme activity at 10 uM by kinome scan assay.
Data set [11] addresses Casein kinase I isoform alpha (Homo sapiens) (UniProt P48729). The data set is described as follows: Inhibition of human CSNK1A1 expressed in mammalian expression system assessed as remaining enzyme activity at 10 uM by kinome scan assay.
The target of data set [12] is Interleukin-1 receptor-associated kinase 1 (Homo sapiens) (UniProt P51617). Briefly: Inhibition of human IRAK1 expressed in mammalian expression system assessed as remaining enzyme activity at 10 uM by kinome scan assay.
The target of data set [13] is Cyclin-dependent kinase 19 (Homo sapiens) (UniProt Q9BWU1). Briefly: Inhibition of human CDK11 expressed in bacterial expression system assessed as remaining enzyme activity at 10 uM by kinome scan assay.
The target of data set [14] is Death-associated protein kinase 3 (Homo sapiens) (UniProt O43293). Briefly: Inhibition of human DAPK3 expressed in bacterial expression system assessed as remaining enzyme activity at 10 uM by kinome scan assay.
For data set [15], the target named is Citron Rho-interacting kinase (Homo sapiens) (UniProt O14578). The data set is described as follows: Inhibition of human CIT expressed in bacterial expression system assessed as remaining enzyme activity at 10 uM by kinome scan assay.
Data set [16] addresses Cyclin-dependent kinase 7 (Homo sapiens) (UniProt P50613). Briefly: Inhibition of human CDK7 expressed in mammalian expression system assessed as remaining enzyme activity at 10 uM by kinome scan assay.
In data set [17] the target is Death-associated protein kinase 1 (Homo sapiens) (UniProt P53355). The data set is described as follows: Inhibition of human DAPK1 expressed in bacterial expression system assessed as remaining enzyme activity at 10 uM by kinome scan assay.
In data set [18] the target is Homeodomain-interacting protein kinase 2 (Homo sapiens) (UniProt Q9H2X6). Briefly: Inhibition of human HIPK2 expressed in mammalian expression system assessed as remaining enzyme activity at 10 uM by kinome scan assay.
For data set [19], the target named is Serine/threonine-protein kinase pim-1 (Homo sapiens) (UniProt P11309). Briefly: Inhibition of human PIM1 expressed in bacterial expression system assessed as remaining enzyme activity at 10 uM by kinome scan assay.
For data set [20], the target named is Homeodomain-interacting protein kinase 3 (Homo sapiens) (UniProt Q9H422). The data set is described as follows: Inhibition of human HIPK3 expressed in mammalian expression system assessed as remaining enzyme activity at 10 uM by kinome scan assay.
Data set [21] concerns the target Phosphatidylinositol 5-phosphate 4-kinase type-2 gamma (Homo sapiens) (UniProt Q8TBX8). Briefly: Inhibition of human PIP5K2C expressed in mammalian expression system assessed as remaining enzyme activity at 10 uM by kinome scan assay.
In data set [22] the target is Casein kinase I isoform gamma-2 (Homo sapiens) (UniProt P78368). Briefly: Inhibition of human CSNK1G2 expressed in bacterial expression system assessed as remaining enzyme activity at 10 uM by kinome scan assay.
Data set [23] can be described thus: Toxicity in human pancreatic islets at >10 uM. The following applies: pancreatic islet.
The target in data set [24] is Serine/threonine-protein kinase 17B (Homo sapiens) (UniProt O94768). The data set is described as follows: Inhibition of human DRAK2 expressed in bacterial expression system assessed as remaining enzyme activity at 10 uM by kinome scan assay.
For data set [25], the target named is Phosphatidylinositol 4-kinase beta (Homo sapiens) (UniProt Q9UBF8). The data set is described as follows: Inhibition of human PIK4CB expressed in mammalian expression system assessed as remaining enzyme activity at 10 uM by kinome scan assay.
Data set [26] has as its target Serine/threonine-protein kinase pim-2 (Homo sapiens) (UniProt Q9P1W9). The data set is described as follows: Inhibition of human PIM2 expressed in bacterial expression system assessed as remaining enzyme activity at 10 uM by kinome scan assay.
Data set [27] deals with Homeodomain-interacting protein kinase 1 (Homo sapiens) (UniProt Q86Z02). Briefly: Inhibition of human HIPK1 expressed in mammalian expression system assessed as remaining enzyme activity at 10 uM by kinome scan assay.
Data set [28] concerns the target Death-associated protein kinase 2 (Homo sapiens) (UniProt Q9UIK4). Briefly: Inhibition of human DAPK2 expressed in bacterial expression system assessed as remaining enzyme activity at 10 uM by kinome scan assay.
Data set [29] concerns the target Interleukin-1 receptor-associated kinase 3 (Homo sapiens) (UniProt Q9Y616). Briefly: Inhibition of human IRAK3 expressed in bacterial expression system assessed as remaining enzyme activity at 10 uM by kinome scan assay.
Data set [30] has as its target Casein kinase II subunit alpha' (Homo sapiens) (UniProt P19784). The data set is described as follows: Inhibition of human CSNK2A2 expressed in mammalian expression system assessed as remaining enzyme activity at 10 uM by kinome scan assay.
The target in data set [31] is Casein kinase II subunit alpha (Homo sapiens) (UniProt P68400). Briefly: Inhibition of human CSNK2A1 expressed in mammalian expression system assessed as remaining enzyme activity at 10 uM by kinome scan assay.

The structures appear in SMILES notation. Calls of active or inactive are those of the source. No cut-off for these calls is given here.

Sequence of Cyclin-dependent kinase 8 (Homo sapiens) (P49336 whole entry): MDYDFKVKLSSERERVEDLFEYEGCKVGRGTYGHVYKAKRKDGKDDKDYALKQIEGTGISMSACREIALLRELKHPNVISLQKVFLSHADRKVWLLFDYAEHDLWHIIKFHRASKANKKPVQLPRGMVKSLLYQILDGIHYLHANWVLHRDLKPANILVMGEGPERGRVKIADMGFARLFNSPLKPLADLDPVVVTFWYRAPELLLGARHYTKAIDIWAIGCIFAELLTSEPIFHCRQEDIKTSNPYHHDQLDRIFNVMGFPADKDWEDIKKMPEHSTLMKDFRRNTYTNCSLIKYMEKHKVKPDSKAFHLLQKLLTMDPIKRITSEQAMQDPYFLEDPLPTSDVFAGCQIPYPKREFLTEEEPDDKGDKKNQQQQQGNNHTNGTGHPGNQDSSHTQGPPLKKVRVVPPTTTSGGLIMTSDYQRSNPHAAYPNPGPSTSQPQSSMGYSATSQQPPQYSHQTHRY
Sequence of Cyclin-dependent kinase 19 (Homo sapiens) (Q9BWU1 whole entry): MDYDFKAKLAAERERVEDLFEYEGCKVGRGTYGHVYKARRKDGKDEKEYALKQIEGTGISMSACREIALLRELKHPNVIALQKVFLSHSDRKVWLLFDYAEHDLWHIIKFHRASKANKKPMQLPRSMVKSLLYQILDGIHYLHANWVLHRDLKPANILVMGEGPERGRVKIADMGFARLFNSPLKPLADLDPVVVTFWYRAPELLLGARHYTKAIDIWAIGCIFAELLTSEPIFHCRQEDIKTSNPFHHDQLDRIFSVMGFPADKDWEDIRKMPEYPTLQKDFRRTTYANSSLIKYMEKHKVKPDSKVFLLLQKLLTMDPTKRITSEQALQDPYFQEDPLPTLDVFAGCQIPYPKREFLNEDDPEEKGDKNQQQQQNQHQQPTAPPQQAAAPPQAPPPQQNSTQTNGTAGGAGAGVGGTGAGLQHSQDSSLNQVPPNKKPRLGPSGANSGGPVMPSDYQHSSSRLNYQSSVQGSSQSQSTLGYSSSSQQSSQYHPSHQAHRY
Sequence of Death-associated protein kinase 1 (Homo sapiens) (P53355 whole entry, looked up): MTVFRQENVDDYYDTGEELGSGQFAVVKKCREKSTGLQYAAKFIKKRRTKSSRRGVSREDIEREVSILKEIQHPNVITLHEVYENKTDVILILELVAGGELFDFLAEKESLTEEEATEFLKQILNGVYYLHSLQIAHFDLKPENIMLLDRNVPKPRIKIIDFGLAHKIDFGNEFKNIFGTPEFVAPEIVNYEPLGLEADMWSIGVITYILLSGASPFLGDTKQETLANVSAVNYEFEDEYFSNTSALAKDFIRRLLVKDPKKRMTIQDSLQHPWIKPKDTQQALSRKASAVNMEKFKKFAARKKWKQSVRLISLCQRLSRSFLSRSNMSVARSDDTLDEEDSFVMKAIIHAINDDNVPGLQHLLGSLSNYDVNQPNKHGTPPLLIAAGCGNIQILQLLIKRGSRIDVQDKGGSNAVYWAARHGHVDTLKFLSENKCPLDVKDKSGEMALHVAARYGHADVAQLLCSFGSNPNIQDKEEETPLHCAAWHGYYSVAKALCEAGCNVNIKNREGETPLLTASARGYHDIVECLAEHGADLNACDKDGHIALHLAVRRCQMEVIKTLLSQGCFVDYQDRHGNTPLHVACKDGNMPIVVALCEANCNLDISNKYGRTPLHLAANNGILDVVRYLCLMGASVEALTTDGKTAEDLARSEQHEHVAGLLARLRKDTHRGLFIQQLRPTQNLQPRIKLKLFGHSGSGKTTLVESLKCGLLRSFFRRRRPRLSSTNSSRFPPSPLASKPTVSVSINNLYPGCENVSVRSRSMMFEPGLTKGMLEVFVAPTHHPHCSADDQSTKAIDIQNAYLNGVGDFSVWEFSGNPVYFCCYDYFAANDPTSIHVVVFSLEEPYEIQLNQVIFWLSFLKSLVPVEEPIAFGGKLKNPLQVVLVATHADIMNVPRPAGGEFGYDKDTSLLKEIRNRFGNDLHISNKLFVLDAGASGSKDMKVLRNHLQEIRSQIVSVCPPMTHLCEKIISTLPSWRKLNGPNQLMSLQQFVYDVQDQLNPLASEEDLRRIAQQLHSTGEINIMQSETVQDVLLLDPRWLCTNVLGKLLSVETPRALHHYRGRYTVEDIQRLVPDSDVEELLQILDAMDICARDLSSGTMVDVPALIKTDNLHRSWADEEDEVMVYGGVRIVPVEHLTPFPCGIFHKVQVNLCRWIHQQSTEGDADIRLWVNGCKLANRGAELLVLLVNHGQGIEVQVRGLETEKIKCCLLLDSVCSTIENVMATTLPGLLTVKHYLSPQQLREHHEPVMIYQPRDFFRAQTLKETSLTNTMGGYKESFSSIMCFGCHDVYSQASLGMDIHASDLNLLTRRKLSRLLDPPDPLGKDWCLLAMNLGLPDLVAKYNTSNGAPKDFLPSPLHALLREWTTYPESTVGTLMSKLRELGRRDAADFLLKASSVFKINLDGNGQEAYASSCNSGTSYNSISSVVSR
Sequence of Cyclin-dependent kinase-like 5 (Homo sapiens) (O76039 whole entry): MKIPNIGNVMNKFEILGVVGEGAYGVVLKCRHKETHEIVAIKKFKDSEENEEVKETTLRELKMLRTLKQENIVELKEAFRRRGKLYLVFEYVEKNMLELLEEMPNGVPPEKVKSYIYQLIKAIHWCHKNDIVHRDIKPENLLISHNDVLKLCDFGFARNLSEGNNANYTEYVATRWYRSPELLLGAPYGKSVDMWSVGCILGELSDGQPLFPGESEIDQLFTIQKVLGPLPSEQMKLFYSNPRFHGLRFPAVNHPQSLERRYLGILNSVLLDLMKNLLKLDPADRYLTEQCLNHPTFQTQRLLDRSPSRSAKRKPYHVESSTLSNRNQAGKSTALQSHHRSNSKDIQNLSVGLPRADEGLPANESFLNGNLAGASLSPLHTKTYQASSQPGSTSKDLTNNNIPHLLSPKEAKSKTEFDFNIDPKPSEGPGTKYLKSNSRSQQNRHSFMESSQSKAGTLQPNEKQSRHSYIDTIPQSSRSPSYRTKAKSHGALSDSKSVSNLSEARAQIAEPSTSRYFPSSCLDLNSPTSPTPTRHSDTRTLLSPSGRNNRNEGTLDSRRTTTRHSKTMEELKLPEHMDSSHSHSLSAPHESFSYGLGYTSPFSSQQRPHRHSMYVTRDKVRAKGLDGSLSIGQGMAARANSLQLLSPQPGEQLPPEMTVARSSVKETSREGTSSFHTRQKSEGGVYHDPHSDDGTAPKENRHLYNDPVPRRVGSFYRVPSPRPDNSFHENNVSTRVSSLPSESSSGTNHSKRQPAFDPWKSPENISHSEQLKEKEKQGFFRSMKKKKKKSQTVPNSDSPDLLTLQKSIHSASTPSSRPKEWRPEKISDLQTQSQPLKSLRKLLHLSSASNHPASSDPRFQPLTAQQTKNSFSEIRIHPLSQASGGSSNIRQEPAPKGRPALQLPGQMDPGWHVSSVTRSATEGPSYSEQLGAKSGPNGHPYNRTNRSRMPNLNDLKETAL
Sequence of Death-associated protein kinase 2 (Homo sapiens) (Q9UIK4 whole entry, looked up): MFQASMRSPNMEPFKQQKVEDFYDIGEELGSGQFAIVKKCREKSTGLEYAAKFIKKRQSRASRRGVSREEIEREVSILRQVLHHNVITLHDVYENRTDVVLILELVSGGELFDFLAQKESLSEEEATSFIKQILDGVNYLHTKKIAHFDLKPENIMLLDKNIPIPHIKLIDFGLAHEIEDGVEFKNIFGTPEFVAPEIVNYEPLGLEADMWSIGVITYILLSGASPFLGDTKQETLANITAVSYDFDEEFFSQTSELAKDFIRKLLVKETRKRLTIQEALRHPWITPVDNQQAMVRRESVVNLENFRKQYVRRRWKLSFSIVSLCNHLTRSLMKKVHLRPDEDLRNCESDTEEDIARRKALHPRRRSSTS
Sequence of Death-associated protein kinase 3 (Homo sapiens) (O43293 whole entry, looked up): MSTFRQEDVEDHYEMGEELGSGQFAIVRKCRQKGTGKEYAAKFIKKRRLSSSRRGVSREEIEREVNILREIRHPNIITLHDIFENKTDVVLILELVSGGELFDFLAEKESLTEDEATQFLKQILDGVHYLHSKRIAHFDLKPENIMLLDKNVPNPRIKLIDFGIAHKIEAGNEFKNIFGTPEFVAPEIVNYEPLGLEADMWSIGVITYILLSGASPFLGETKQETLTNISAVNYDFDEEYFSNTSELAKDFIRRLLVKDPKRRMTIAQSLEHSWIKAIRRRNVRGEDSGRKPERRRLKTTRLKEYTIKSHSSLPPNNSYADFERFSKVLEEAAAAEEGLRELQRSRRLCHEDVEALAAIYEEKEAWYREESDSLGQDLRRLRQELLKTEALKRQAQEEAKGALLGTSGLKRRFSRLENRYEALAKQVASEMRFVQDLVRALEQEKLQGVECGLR
Sequence of Interleukin-1 receptor-associated kinase 3 (Homo sapiens) (Q9Y616 whole entry): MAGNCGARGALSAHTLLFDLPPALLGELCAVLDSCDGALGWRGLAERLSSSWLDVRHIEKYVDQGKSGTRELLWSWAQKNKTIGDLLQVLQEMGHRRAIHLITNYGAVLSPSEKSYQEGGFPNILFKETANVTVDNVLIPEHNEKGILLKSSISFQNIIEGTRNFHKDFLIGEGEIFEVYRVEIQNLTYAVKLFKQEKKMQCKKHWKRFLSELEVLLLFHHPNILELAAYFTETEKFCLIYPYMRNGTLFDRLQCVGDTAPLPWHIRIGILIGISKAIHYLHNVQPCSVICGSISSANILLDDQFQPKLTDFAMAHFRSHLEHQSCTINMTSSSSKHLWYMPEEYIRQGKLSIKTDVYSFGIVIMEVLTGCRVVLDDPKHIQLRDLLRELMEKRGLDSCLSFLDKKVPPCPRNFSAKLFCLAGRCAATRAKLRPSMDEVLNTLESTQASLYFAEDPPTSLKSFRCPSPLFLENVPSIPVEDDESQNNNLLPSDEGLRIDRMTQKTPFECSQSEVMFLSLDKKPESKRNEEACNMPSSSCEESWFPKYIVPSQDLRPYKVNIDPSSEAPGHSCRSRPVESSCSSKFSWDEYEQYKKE

In the case of `COc1ccc2c(c1)[nH]c1c(C)nc(CO)cc12`, the results for the Activity entry in data set [1], in data set [2] and in data set [6] were “Non-Toxic”, “Dose-dependent effect” and 0%, respectively. The result in data set [3] and in data set [5] was Active. Moreover, in data set [4], the inhibition result is “Active”.
Turning to `COc1ccc2c(c1)[nH]c1c(N3CCCC3c3ccccc3)nccc12` (stereo not given), in data set [3], the outcome was inactive.
On to `COc1ccc2c(c1)[nH]c1c(C(C)=O)nccc12`, for which the result in data set [5] was Active.
With `COc1ccc2c(c1)[nH]c1c(N3CCCC3Cc3ccccc3)nccc12` (stereo not given), the result in data set [3] was inactive.
The same measure, in the same setting: in the case of `COc1ccc2c(c1)[nH]c1c(N3CCCC3)nccc12` it was “inactive”.
As to `COc1ccc2c(c1)[nH]c1c(C)nccc12` [HARMINE], the Activity was 78% in data set [7]; 100% in [8]; 6.1% in data set [9]; 40% in [10]; 15% in [11]; 17% in [12]. Also, the Activity came to 83% in [13]; 69% in [14]; 29% in [15]; 21% in data set [16]; 78% in [17]; 8.6% in [18]. Besides, the Activity in data set [19] was 45%; in data set [20], 9.4%; in data set [21], 36%; in [22] it was 19%; in [23], “Toxic”; in [6] it was 55%. The Activity in data set [24] was 73%; in [25], 12%; in data set [26] it was 39%; in [27] it was 21%; in [28], 72%; in data set [29] it was 15%. For the same compound, the Activity in data set [30] turned out to be 23%; in data set [31], 11%. The result in data set [3] was Active.
For `COc1ccc2c(c1)[nH]c1c(CO)nccc12`, the figures for the Activity entry in [1] and in data set [2] were “Non-Toxic” and “Dose-dependent effect”, respectively. The outcome in [3] and in data set [5] was Active. Also, the inhibition entry in [4] is “Active”.
On to `COc1ccc2c(c1)[nH]c1c(Cl)nccc12`, for which the result in [3] and in data set [5] was Active.
Consider `COc1ccc2c(c1)[nH]c1c(N3CCC3)nccc12`, for which, in data set [3], the result was Active.
